Measured values reported in ChEMBL document CHEMBL2062384, “Alkyne derivatives of isocoumarins as clickable activity-based probes for serine proteases” (Bioorg Med Chem, 2012).
Calls of active or inactive are those of the source. The rule behind the calls is not given here.

How the values were obtained:
[1] = molecular target: T1, Cathepsin G (Homo sapiens) (UniProt P08311); experiment: Binding affinity to human cathepsin G assessed as protein labeling at 2 uM after 15 mins by fluorescent scanning method
T1 sequence (whole entry): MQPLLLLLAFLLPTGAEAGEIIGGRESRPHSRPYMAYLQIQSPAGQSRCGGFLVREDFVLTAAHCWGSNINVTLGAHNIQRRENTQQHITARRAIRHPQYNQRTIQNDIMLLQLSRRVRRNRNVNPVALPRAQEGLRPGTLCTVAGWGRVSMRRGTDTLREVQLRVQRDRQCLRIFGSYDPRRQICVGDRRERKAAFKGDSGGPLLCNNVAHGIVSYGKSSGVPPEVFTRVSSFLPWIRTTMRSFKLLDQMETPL
Outline: (§1)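 100 ng purified protease per lane; cathepsin G in 50 mM HEPES pH 7.4 with 100 mM NaCl, others in 50 mM phosphate pH 7.4. Optional 30 min pre-block (chymotrypsin 100 µM Ala-Ala-Phe-phosphonate, cathepsin G 1 mM PMSF, urokinase 100 µM DFP, elastase/trypsin 1 mM dichloroisocoumarin). Probe 2 µM, 15 min at room temperature. Then 30 min room-temperature click (25 µM TAMRA-PEG-N3, 50 µM THPTA, 1 mM CuSO4, 500 µM ascorbate), SDS-PAGE, scan ex 532/em 580 nm.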

[2] = species: Bos taurus; experiment: Binding affinity to bovine chymotrypsin assessed as protein labeling at 2 uM measured after 15 mins by fluorescent scanning method; outline: as §1
[3] = species: Rattus norvegicus; experiment: Binding affinity to 25 kDa Chymotrypsin in rat liver proteome assessed as protein labeling at 1 uM after 30 mins by fluorescent scanning method
Outline: (§2)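 Rat liver homogenate (70 µm strainer, 0.5% NP-40 substitute in PBS, 1 h on ice, 15,000 rpm spin), diluted to 1 mg/mL protein in 50 mM phosphate, pH 7.4; pretreated 30 min on ice with DMSO, TPCK (100 µM) or PMSF (1 mM), then IC probe. Cu(I) click with TAMRA-PEG-N3/THPTA/CuSO4/ascorbate, SDS-PAGE, fluorescence scan (ex 532/em 580 nm).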

[4] = species: Bos taurus; experiment: Binding affinity to bovine chymotrypsin assessed as protein labeling at 2 uM measured after 15 mins pretreated with 100 uM Ala-Ala-Phe-diphenyl phosphonate for 30 mins before compound addition by fluorescent scanning method; outline: as §1
[5] = species: Rattus norvegicus; experiment: Binding affinity to 25 kDa Chymotrypsin in rat liver proteome assessed as protein labeling at 1 uM after 30 mins pre-treated with 100 uM TPCK for 30 mins before compound addition by fluorescent scanning method; outline: as §2
[6] = molecular target: Urokinase-type plasminogen activator (Homo sapiens) (UniProt P00749); experiment: Binding affinity to urokinase-type plasminogen activator assessed as protein labeling at 2 uM after 15 mins pretreated with 100 uM DFP for 30 mins before compound addition by fluorescent scanning method; outline: as §1
[7] = molecular target: Trypsin (Homo sapiens) (UniProt P07477+P07478+P35030); experiment: Binding affinity to trypsin assessed as protein labeling at 2 uM after 15 mins by fluorescent scanning method; format: protein assay; outline: as §1
[8] = species: Sus scrofa; experiment: Binding affinity to porcine pancreatic elastase assessed as protein labeling at 2 uM after 15 mins pretreated with 1 mM 3,4-dichloroisocoumarin for 30 mins before compound addition by fluorescent scanning method; outline: as §1
[9] = species: Sus scrofa; experiment: Binding affinity to porcine pancreatic elastase assessed as protein labeling at 2 uM after 15 mins by fluorescent scanning method; outline: as §1
[10] = molecular target: Urokinase-type plasminogen activator (Homo sapiens) (UniProt P00749); experiment: Binding affinity to urokinase-type plasminogen activator assessed as protein labeling at 2 uM after 15 mins by fluorescent scanning method; outline: as §1
[11] = species: Rattus norvegicus; experiment: Binding affinity to 50 kDa Serine protease band in rat liver proteome assessed as protein labeling at 1 uM after 30 mins by fluorescent scanning method; conditions: 0.5 uM, in the assay text read “at 0.5 uM” for “at 1 uM”; outline: as §2
[12] = molecular target: T1, Cathepsin G (Homo sapiens); experiment: Binding affinity to human cathepsin G assessed as protein labeling at 2 uM after 15 mins in presence of mouse EL4 lymphoma cell lysate for protease spiking by fluorescent scanning method relative to total protein content; format: cell-free
Outline: (§3)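 Protease spiked into EL4 mouse lymphoma lysate (RIPA, 30 min on ice, cleared by centrifugation; 1 mg/mL protein in 50 mM phosphate pH 7.4), optionally pre-blocked (urokinase 100 µM DFP). Labeled with 2 µM probe 15 min on ice. Click on ice 30 min with TAMRA-PEG-N3, THPTA, CuSO4, ascorbate; 12% or 15% SDS-PAGE, fluorescence scan ex 532/em 580 nm.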

[13] = species: Rattus norvegicus; experiment: Binding affinity to 50 kDa Serine protease band in rat liver proteome assessed as protein labeling at 1 uM after 30 mins pre-treated with 100 uM TPCK for 30 mins before compound addition by fluorescent scanning method; conditions: 0.5 uM, in the assay text read “at 0.5 uM” for “at 1 uM”; outline: as §2
[14] = species: Rattus norvegicus; experiment: Binding affinity to 50 kDa Serine protease band in rat liver proteome assessed as protein labeling at 1 uM after 30 mins pre-treated with serin eprotease inhibitor PMSF for 30 mins before compound addition by fluorescent scanning method; conditions: 0.5 uM, in the assay text read “at 0.5 uM” for “at 1 uM”; outline: as §2
[15] = test system: lymphoma; experiment: Binding affinity to porcine pancreatic elastase assessed as protein labeling at 2 uM after 15 mins in presence of mouse EL4 lymphoma cell lysate for protease spiking by fluorescent scanning method relative to total protein content; format: cell-free; conditions: Sus scrofa; outline: as §3
[16] = molecular target: Urokinase-type plasminogen activator (Homo sapiens) (UniProt P00749); experiment: (§4) Binding affinity to urokinase-type plasminogen activator assessed as protein labeling at 2 uM after 15 mins in presence of mouse EL4 lymphoma cell lysate for protease spiking by fluorescent scanning method relative to total protein content; format: cell-free; outline: as §3
[17] = molecular target: Urokinase-type plasminogen activator (Homo sapiens) (UniProt P00749); experiment: as §4, with “mins pretreated with 100 uM DFP for 30 mins before compound addition” for “mins”; format: cell-free; outline: as §3
[18] = species: Rattus norvegicus; experiment: Binding affinity to 26 kDa Chymotrypsin in rat liver proteome assessed as protein labeling at 1 uM after 30 mins by fluorescent scanning method; outline: as §2
[19] = species: Rattus norvegicus; experiment: Binding affinity to 26 kDa Chymotrypsin in rat liver proteome assessed as protein labeling at 1 uM after 30 mins pre-treated with 100 uM TPCK for 30 mins before compound addition by fluorescent scanning method; outline: as §2

SMILES | Activity [1] | Activity [2] | Activity [4] | Activity [6] | Activity [7] | Activity [8] | Activity [9] | Activity [10] | further results
C#CCCOc1oc(=O)c2cc([N+](=O)[O-])ccc2c1Cl | – | Active | inactive | inactive | Active | Active | Active | Active | –
C#CCCC(=O)Nc1ccc2c(Cl)c(OC)oc(=O)c2c1 | Active | Active | inactive | – | – | inactive | Active | – | Activity [15]: 0.007%
C#CCCC(=O)Nc1ccc2c(Cl)c(OCCc3ccccc3)oc(=O)c2c1 | – | Active | inactive | – | – | – | – | – | –
C#CCCOc1oc(=O)c2ccccc2c1Cl | Active | Active | inactive | inactive | Active | – | Active | Active | Activity [18]: Active; Activity [19]: inactive
C#CCCC(=O)Nc1ccc2c(Cl)c(OCCSC(=N)N)oc(=O)c2c1 | – | Active | inactive | – | Active | – | – | Active | –

More lines, main results first:

Activity [1] | Activity [2] | Activity [4] | Activity [6] | Activity [7] | Activity [8] | Activity [9] | Activity [10] | SMILES | further results
Active | Active | inactive | – | – | – | – | – | C#CCCOc1oc(=O)c2cc(NC(=O)c3ccccc3)ccc2c1Cl | Activity [3]: Active; Activity [5]: inactive
Active | Active | inactive | inactive | Active | Active | Active | Active | C#CCCOc1oc(=O)c2cc(N)ccc2c1Cl | Activity [11]: Active; Activity [12]: 0.03%; Activity [13]: Active; Activity [14]: inactive
– | Active | inactive | – | Active | – | – | Active | C#CCCOc1oc(=O)c2cc(NC(=O)CN)ccc2c1Cl | –
– | Active | inactive | – | Active | inactive | Active | Active | C#CCCOc1oc(=O)c2cc(NC(=O)CNC(=N)N)ccc2c1Cl | Activity [16]: 0.03%; Activity [17]: Active
Active | Active | inactive | – | – | inactive | Active | – | C#CCCC(=O)Nc1ccc2c(Cl)c(OCCBr)oc(=O)c2c1 | –
